# Measured values from ChEMBL document CHEMBL1926518, “Synthesis of macrolones with central piperazine ring in the linker and its influence on antibacterial activity” (2011).
# Experiments:
# Format in all cases: functional
# Staphylococcus aureus [1] = test: Antibacterial activity against constitutive macrolide, licosamide and streptogramin-resistant Staphylococcus aureus PK2 by broth microdilution technique
# Procedure, shortened: (§1)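 MICs were determined by CLSI broth microdilution, with double dilutions of compound. Staphylococci were grown on Mueller–Hinton agar before testing. Results are given in µg/mL.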
# Streptococcus pneumoniae [2] = test: Antibacterial activity against efflux-mediated macrolide-resistant Streptococcus pneumoniae Ci137 by broth microdilution technique
# Procedure, shortened: (§2)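 MICs were determined by CLSI broth microdilution, with double dilutions of compound. In the streptococcal medium, 5% horse serum replaced lysed blood. Streptococci were grown on Columbia agar with 5% sheep blood before testing. Results are given in µg/mL.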
# Streptococcus pneumoniae [3] = test: Antibacterial activity against inducible macrolide-resistant, constitutive licosamide and streptogramin-resistant Streptococcus pneumoniae 134 GR-Micro by broth microdilution technique; procedure, shortened: as §2
# Haemophilus influenzae = test: Antibacterial activity against Haemophilus influenzae ATCC 49247 by broth microdilution technique
# Procedure, shortened: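 MIC by broth microdilution per CLSI guidelines with doubling dilutions of compounds. Before testing, organisms were grown on Mueller-Hinton chocolate agar. Values reported in µg/mL.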
# Staphylococcus aureus [4] = test: Antibacterial activity against erythromycin-sensitive Staphylococcus aureus ATCC 13709 by broth microdilution technique
# Procedure, shortened: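 MIC by broth microdilution per CLSI guidelines with doubling dilutions of compounds. Before testing, staphylococci were grown on Mueller–Hinton agar. Values reported in µg/mL.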
# Streptococcus pyogenes [5] = test: Antibacterial activity against inducible macrolide, licosamide and streptogramin-resistant Streptococcus pyogenes Finland 11 by broth microdilution technique; procedure, shortened: as §2
# Streptococcus pyogenes [6] = test: Antibacterial activity against constitutive macrolide, licosamide and streptogramin-resistant Streptococcus pyogenes 166 GR-Micro by broth microdilution technique; procedure, shortened: as §2
# Staphylococcus aureus [7] = test: Antibacterial activity against inducible macrolide, licosamide and streptogramin-resistant Staphylococcus aureus 90256/97 by broth microdilution technique; procedure, shortened: as §1
# Streptococcus pyogenes [8] = test: Antibacterial activity against erythromycin-sensitive Streptococcus pyogenes 3565 by broth microdilution technique
# Procedure, shortened: (§3)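 Streptococcal MICs by CLSI broth microdilution with doubling dilutions, but with 5% horse serum in the medium in place of lysed blood. Before testing, strains were grown on Columbia agar with 5% sheep blood. Values reported in µg/mL.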
# Streptococcus pneumoniae [9] = test: Antibacterial activity against constitutive macrolide, licosamide and streptogramin-resistant Streptococcus pneumoniae 58 Spain by broth microdilution technique; procedure, shortened: as §2
# Staphylococcus aureus [10] = test: Antibacterial activity against efflux-mediated macrolide-resistant Staphylococcus aureus PK1 by broth microdilution technique; procedure, shortened: as §1
# Moraxella catarrhalis = test: Antibacterial activity against Moraxella catarrhalis ATCC 23246 by broth microdilution technique
# Procedure, shortened: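 MIC by broth microdilution per CLSI guidelines with doubling dilutions of compounds. Before testing, organisms were grown on Columbia agar with 5% sheep blood. Values reported in µg/mL.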
# Streptococcus pyogenes [11] = test: Antibacterial activity against efflux-mediated macrolide-resistant Streptococcus pyogenes 3 Finland by broth microdilution technique; procedure, shortened: as §2
# Streptococcus pneumoniae [12] = test: Antibacterial activity against erythromycin-sensitive Streptococcus pneumoniae SP030 by broth microdilution technique; procedure, shortened: as §3
SMILES,MIC (Staphylococcus aureus [1]) [µg/mL],MIC (Streptococcus pneumoniae [2]) [µg/mL],MIC (Streptococcus pneumoniae [3]) [µg/mL],MIC (Haemophilus influenzae) [µg/mL],MIC (Staphylococcus aureus [4]) [µg/mL],MIC (Streptococcus pyogenes [5]) [µg/mL],MIC (Streptococcus pyogenes [6]) [µg/mL],MIC (Staphylococcus aureus [7]) [µg/mL],MIC (Streptococcus pyogenes [8]) [µg/mL],MIC (Streptococcus pneumoniae [9]) [µg/mL],MIC (Staphylococcus aureus [10]) [µg/mL],MIC (Moraxella catarrhalis) [µg/mL],MIC (Streptococcus pyogenes [11]) [µg/mL],MIC (Streptococcus pneumoniae [12]) [µg/mL]
CCOC(=O)c1cn(CC)c2ccc(C#CCN3CCN(C(=O)OC(C)(C)C)CC3)cc2c1=O,> 64,> 64,> 64,> 64,> 64,> 64,> 64,> 64,> 64,> 64,> 64,> 64,> 64,> 64
CCOC(=O)c1cn(CC)c2ccc(C#CCN3CCNCC3)cc2c1=O,> 64,> 64,> 64,> 64,> 64,> 64,> 64,> 64,> 64,> 64,> 64,> 64,> 64,> 64
CCOC(=O)c1cn(C2CC2)c2ccc(C#CCN3CCN(C(=O)OC(C)(C)C)CC3)cc2c1=O,> 64,> 64,> 64,> 64,> 64,> 64,> 64,> 64,> 64,> 64,> 64,> 64,> 64,> 64
CCOC(=O)c1cn(C2CC2)c2ccc(C#CCN3CCNCC3)cc2c1=O,> 64,> 64,> 64,> 64,> 64,> 64,> 64,> 64,> 64,> 64,> 64,> 64,> 64,> 64
CCOC(=O)c1cn(CC)c2ccc(/C=C/CN3CCN(C(=O)OC(C)(C)C)CC3)cc2c1=O,> 64,> 64,> 64,> 64,> 64,> 64,> 64,> 64,> 64,> 64,> 64,> 64,> 64,64
CCOC(=O)c1cn(CC)c2ccc(/C=C/CN3CCNCC3)cc2c1=O,> 64,> 64,> 64,> 64,> 64,> 64,> 64,> 64,> 64,> 64,> 64,> 64,> 64,64
CCOC(=O)c1cn(CC)c2ccc(C#CCN3CCN(CCC(=O)O[C@H]4[C@H](C)O[C@@H](O[C@H]5[C@H](C)[C@@H](O[C@@H]6O[C@H](C)C[C@H](N(C)C)[C@H]6O)[C@](C)(OC)C[C@@H](C)C(=O)[C@H](C)[C@@H](O)[C@](C)(O)[C@@H](CC)OC(=O)[C@@H]5C)C[C@@]4(C)OC)CC3)cc2c1=O,> 64,≤ 0.125,1,4,0.25,≤ 0.125,8,> 64,≤ 0.125,≤ 0.125,32,1,,≤ 0.125
